Rows were chosen to be rich in hits. Some 3.1% of all compounds tested hit in one or more screens of this group.
UBC13 inh = blocks human UBC13 polyubiquitin chain formation. P61088. actives 0.47% (n = 330,000). AID 485273. inhibition, % at 20 µM. TR-FRET; in the data active = inhibition above about 45%, passing the limit was not always enough
Target sequence (P61088 whole entry, looked up): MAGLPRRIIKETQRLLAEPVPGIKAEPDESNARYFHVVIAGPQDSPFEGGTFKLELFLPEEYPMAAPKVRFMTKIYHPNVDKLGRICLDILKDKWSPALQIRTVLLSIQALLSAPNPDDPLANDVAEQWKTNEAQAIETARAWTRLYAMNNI
SENP7 inh = blocks the human protease SENP7; Q9BQF6; recombinant SENP7, Z-RLRGG-aminoluciferin luminescence, 40 min; inhibition, % at 5 µM; actives 1.5% (n = 330,000); AID 434973;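 active = inhibition above about 50% at the single test dose, limit read from the data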
Apaf-1 inh = blocks human Apaf-1 apoptosome activity; inhibition, % at 20 µM; reconstituted apoptosome caspase-3 activity, DEVD-Rh110 fluorescence; actives 0.71% (n = 330,000); active = inhibition of at least 40% at 20 µM
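detection = Rh110 fluorescence intensity | test system = biochemical Apaf-1 apoptosome reconstitution | also added = cytochrome c and DEVD-Rh110 substrate | schedule = 30 min plus 50 min, RT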
SENP6 block = inhibitors of human SENP6 protease; Q9GZR1; actives 1.8% (n = 330,000); Recombinant SENP6 catalytic domain, aminoluciferin luminescence; inhibition, % at 10 µM;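 active = inhibition above about 50% at the single tested dose, limit read from the data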
Target sequence (Q9GZR1 628-1112 limits assumed): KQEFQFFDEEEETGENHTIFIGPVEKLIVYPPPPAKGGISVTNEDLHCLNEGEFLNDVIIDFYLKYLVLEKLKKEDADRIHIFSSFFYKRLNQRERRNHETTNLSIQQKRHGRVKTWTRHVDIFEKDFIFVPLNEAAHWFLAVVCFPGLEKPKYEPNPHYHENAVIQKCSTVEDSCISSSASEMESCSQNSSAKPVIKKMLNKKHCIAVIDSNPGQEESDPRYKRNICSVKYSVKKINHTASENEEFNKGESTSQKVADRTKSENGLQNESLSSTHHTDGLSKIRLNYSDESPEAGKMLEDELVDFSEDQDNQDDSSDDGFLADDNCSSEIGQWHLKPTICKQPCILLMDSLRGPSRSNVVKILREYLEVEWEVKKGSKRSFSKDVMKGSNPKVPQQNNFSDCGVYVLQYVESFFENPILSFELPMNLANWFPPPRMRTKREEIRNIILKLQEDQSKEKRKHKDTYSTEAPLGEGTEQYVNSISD
SENP8 block-1 = SENP8 protease inhibition. purified SENP8, Z-RLRGG-aminoluciferin cleavage, luminescence. inhibition, % at 10 µM. actives 1.2% (n = 330,000); in the data active = inhibition above about 50%
SENP8 block-2 = SENP8 (human) protease inhibition; recombinant SENP8, Nedd8 substrate fluorescence; Q96LD8; inhibition, % at 20 µM; actives 0.64% (n = 360,000); in the data active = inhibition mostly above about 40%, no sharp cut-off; inactive = mostly below about 27%
SENP8 confirm = confirmation of human SENP8 protease inhibitors; shares compounds with SENP7 inh; Recombinant SENP8, Z-RLRGG-aminoluciferin luminescence, 60 min; inhibition, % at 12.5 µM; actives 40% (n = 6,200);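 active = mean inhibition across replicates above about 50%, limit read from the data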
SENP6 conf = human SENP6 inhibition, confirmed. recombinant SENP6, Z-RLRGG-aminoluciferin luminescence. shares compounds with SENP7 inh. inhibition, % at 12.5 µM. AID 488915. actives 58% (n = 6,200)
SENP7 confirm = confirmation of human SENP7 protease inhibitors | shares compounds with SENP7 inh | recombinant SENP7, Z-RLRGG-aminoluciferin luminescence, 40 min | inhibition, % at 12.5 µM | actives 69% (n = 6,200) | AID 488917
Casp3 select = caspase-3 inhibition (SENP selectivity assay). shares compounds with SENP7 inh. purified caspase-3, Z-DEVD-aminoluciferin luminescence, 60 min. inhibition, % at 12.5 µM. actives 60% (n = 6,200). AID 488918;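 active = mean inhibition above about 50%, limit read from the data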
SENP luc ctr = luminescence interference (SENP counter-screen) | shares compounds with SENP7 inh | Pre-incubated SENP8/Z-RLRGG-aminoluciferin, luciferase luminescence interference | inhibition, % at 12.5 µM | actives 39% (n = 6,200);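 active = mean inhibition above about 50% when retested at one dose, limit read from the data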
Hits are given with their value; . = inactive; / = no result shown.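 The calls were made as follows, unless noted: active = mean inhibition above about 50% in the one-dose retest (limit read from the data); inactive = the rest.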

SMILES | UBC13 inh | SENP7 inh | Apaf-1 inh | SENP6 block | SENP8 block-1 | SENP8 block-2 | SENP8 confirm | SENP6 conf | SENP7 confirm | Casp3 select | SENP luc ctr
CC1CCc2c(sc(NC(=O)c3ccco3)c2C(=O)O)C1 (stereo not drawn) | . | . | . | 78.2 | 62.1 | . | 78.1 | 71.7 | 87.7 | 66.5 | 64.7
CN(C)c1ccc(-c2nnc(-c3cccs3)o2)cc1 | . | 79 | . | 72 | 60 | . | . | 51 | 76 | . | .
Cc1cnc(C=O)c2cccc([N+](=O)[O-])c12 | / | / | / | / | / | . | / | / | / | / | /
NC(=S)N=Nc1c(O)n(Cc2ccccc2)c2ccccc12 | . | . | . | . | . | . | / | / | / | / | /
CC(C)(C)OC(=O)Nc1ccccc1-n1nnnc1C(C(=O)c1ccccc1)N1CCN(c2ccccn2)CC1 (stereo not drawn) | / | / | / | / | / | . | / | / | / | / | /
CCc1ccc2oc(-c3cccc(N)c3)nc2c1 | . | 98 | . | 96 | 95 | . | . | 98 | 102 | 94 | 96
CCCn1nc(C(=O)Nc2ccc(N3CCOCC3)cc2)c2ccccc2c1=O | . | . | . | . | . | . | / | / | / | / | /
O=C1N(c2ccccc2)CCN1c1ccccc1 | . | 89 | . | 83 | 70 | . | . | . | . | . | .
CCn1c(SCC(=O)Nc2nc(-c3ccc(C)cc3)cs2)nnc1-c1ccccc1 | . | . | . | . | . | . | / | / | / | / | /
O=[N+]([O-])c1nccn1CC(O)CO (stereo not drawn) | / | / | / | / | / | . | / | / | / | / | /
CC1=C(C(=O)N(C(C)C)C(C)C)CC(CC(=O)NC(c2ccccc2)c2ccccc2)C(=O)N1CCC1=CCCCC1 (stereo not drawn) | / | / | / | / | / | . | / | / | / | / | /
O=[N+]([O-])c1ccc(Cl)c(S(=O)(=O)Nc2cccc(-c3ccc(N4CCCC4)nn3)c2)c1 | . | . | . | 92.0 | 86.3 | . | . | 90.8 | 97.7 | 85.9 | .
COc1cc([N+](=O)[O-])cc(/C=N/NC(=O)c2cncc(Br)c2)c1O | . | 67 | . | 89 | 64 | . | 81 | 76 | 96 | 84 | 52
Cc1ccccc1OCc1nc2ccccc2n1C | . | 72 | . | . | 79 | . | . | 80 | 96 | 86 | 82
Cc1ccc(NC(=O)C2(C)CCN2C(=O)C2CCCCC2)cc1C (stereo not drawn) | / | / | / | / | / | . | / | / | / | / | /
O=C(NCCN1CCN(c2ccccc2)CC1)c1cccn2c(=O)c3ccccc3nc12 | . | . | . | . | . | . | / | / | / | / | /
Cn1cc(Cl)c(C(=O)Nc2nc3ccc(Cl)cc3s2)n1 | . | 95 | . | 68 | . | . | . | . | 67 | 55 | .
Cc1ccc(C)c(CC(=O)N2CCCCC2c2cc(C(=O)Nc3cccc(C#N)c3)no2)c1 (stereo not drawn) | / | / | / | / | / | . | / | / | / | / | /
CN1C(=O)/C(=C/c2coc3ccc(O)cc3c2=O)SC1=S | . | 80 | . | 79 | 56 | . | . | . | . | . | .
COC(=O)C[C@H]1CC[C@H](NC(=O)Nc2ccccc2F)[C@@H](CO)O1 | / | / | / | / | / | . | / | / | / | / | /
CCN1C(=O)/C(=C\N2CCCc3ccccc32)SC1=S | . | . | . | . | . | . | / | / | / | / | /
O=C(COC(=O)c1ccc([N+](=O)[O-])s1)c1ccc[nH]1 | . | . | . | . | 56.8 | . | . | 79.3 | . | . | .
O=C(Nc1sc2c(c1C(=O)O)CCCCC2)c1ccco1 | . | 88.5 | . | 96.5 | 93.3 | . | 96.0 | 96.8 | 100.8 | 95.5 | 94.9
Cc1ccc(/C=N/Nc2cccc(C(=O)O)c2)s1 | . | 96.5 | . | 94.8 | 95.8 | . | 99.1 | 99.6 | 102.8 | 92.3 | 98.5
CC(=O)Nc1ccc2nc(NC(=O)c3ccc([N+](=O)[O-])s3)sc2c1 | . | . | . | 64 | . | / | . | . | . | . | .
SMILES | UBC13 inh | SENP7 inh | Apaf-1 inh | SENP6 block | SENP8 block-1 | SENP8 block-2 | SENP8 confirm | SENP6 conf | SENP7 confirm | Casp3 select | SENP luc ctr
c1ccc2c(c1)oc1c(-c3cccc4nccn34)cccc12 | / | / | / | / | / | . | / | / | / | / | /
CCCCNC(=O)C1C(c2ccc(C(F)(F)F)cc2)=Nc2ccccc2N1C(=O)c1ccc2nc(C)[nH]c2c1 (stereo not drawn) | / | / | / | / | / | . | / | / | / | / | /
COc1ccc(CN=Cc2c(O)[nH]c3ccccc23)cc1 | . | . | . | . | . | . | / | / | / | / | /
COc1ccccc1CNC(=O)Nc1nc(C(N)CCc2ccccc2)cs1 (stereo not drawn) | / | / | / | / | / | . | / | / | / | / | /
COc1ccc(-c2cc(C(=O)Nc3cccc(O)c3)no2)cc1 | . | 99 | . | 97 | 93 | . | 93 | 94 | 101 | 95 | 57
O=c1cc(-c2ccccc2)oc2ccc(Br)cc12 | . | 72.5 | . | . | . | . | . | . | . | . | .
Cc1nnc(N2C(=O)C(O)=C(C(=O)c3ccco3)C2c2ccc(F)cc2)s1 (stereo not drawn) | . | . | . | . | . | . | / | / | / | / | /
Clc1ccc(-c2cn3cc(Br)ccc3n2)cc1Cl | . | . | . | 63.1 | 58.7 | . | . | . | . | . | .
Cc1nc2nc(-c3ccc(F)cc3)cn2nc1C | . | . | . | 67.4 | 71.2 | . | . | 91.9 | 100.1 | 96.6 | 54.4
Cc1ccccc1Nc1nc(-c2sc(NC(=O)c3cccc(Cl)c3)nc2C)cs1 | . | . | . | 77 | 60 | / | / | / | / | / | /
CC1=C2CCCC[C@@]23C2C(=O)N(C)C(=O)[C@@H]2ON3OC1 (stereo partly drawn) | / | / | / | / | / | . | / | / | / | / | /
O=C(O)c1cccc(N/N=C/c2ccc(F)c(F)c2)c1 | . | . | . | 100.7 | 94.4 | . | 98.6 | 99.3 | 102.4 | 86.4 | 98.1
COc1cc([N+](=O)[O-])cc(/C=N/NC(=O)c2cc(C)nc3ccccc23)c1O | . | . | . | . | . | . | / | / | / | / | /
CCC(C(=O)Nc1ccc2c(c1)OCCO2)n1nnc2ccccc2c1=O (stereo not drawn) | . | . | . | . | . | . | / | / | / | / | /
COc1ccc(Cn2cc(CN3CC(N4CCN(Cc5ccccc5F)CC4)CS3(=O)=O)nn2)cc1 (stereo not drawn) | / | / | / | / | / | . | / | / | / | / | /
Nc1nc(-c2cc3ccccc3o2)cs1 | . | . | . | 71 | . | . | 52 | 53 | 81 | 56 | .
COc1ccc(S(=O)(=O)Oc2ccc3ccccc3c2)cc1 | . | . | . | . | . | . | / | / | / | / | /
